From ChEMBL document CHEMBL2169867, “Novel β-amino acid derivatives as inhibitors of cathepsin A” (J Med Chem, 2012)
Active and inactive are the calls of the source. No cut-off for these calls is given here.

Tests used:
[1] = target: T1, Lysosomal protective protein (Homo sapiens, UniProt P10619); assay: Inhibition of human recombinant Myc-His10-tagged cathepsin A expressed in baculovirus infected Sf9 cells using BodipyFL labeled bradykinin as substrate incubated for 15 mins prior to substrate addition measured after 15 mins by fluorimetric analysis
T1 sequence (P10619 whole entry): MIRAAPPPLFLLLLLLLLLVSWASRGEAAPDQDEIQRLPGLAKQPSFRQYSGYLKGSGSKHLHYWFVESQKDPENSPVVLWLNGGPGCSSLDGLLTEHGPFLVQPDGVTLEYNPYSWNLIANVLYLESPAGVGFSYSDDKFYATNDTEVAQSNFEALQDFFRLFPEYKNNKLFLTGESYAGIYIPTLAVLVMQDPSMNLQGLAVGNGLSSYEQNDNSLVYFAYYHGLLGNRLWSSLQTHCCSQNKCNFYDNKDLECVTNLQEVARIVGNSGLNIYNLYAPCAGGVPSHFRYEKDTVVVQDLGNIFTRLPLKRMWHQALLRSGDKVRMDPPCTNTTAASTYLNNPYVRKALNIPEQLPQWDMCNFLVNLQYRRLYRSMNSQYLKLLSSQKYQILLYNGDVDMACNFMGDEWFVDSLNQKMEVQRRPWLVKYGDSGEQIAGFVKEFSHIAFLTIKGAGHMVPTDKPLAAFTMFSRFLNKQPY

Neprilysin = Neprilysin (Homo sapiens, UniProt P08473); assay: Inhibition of human recombinant NEP using Mca-RPPGFSAFK(Dnp)-OH as substrate incubated for 15 mins prior to substrate addition measured after 20 to 30 mins by fluorimetric analysis
Sequence of Neprilysin (P08473 whole entry): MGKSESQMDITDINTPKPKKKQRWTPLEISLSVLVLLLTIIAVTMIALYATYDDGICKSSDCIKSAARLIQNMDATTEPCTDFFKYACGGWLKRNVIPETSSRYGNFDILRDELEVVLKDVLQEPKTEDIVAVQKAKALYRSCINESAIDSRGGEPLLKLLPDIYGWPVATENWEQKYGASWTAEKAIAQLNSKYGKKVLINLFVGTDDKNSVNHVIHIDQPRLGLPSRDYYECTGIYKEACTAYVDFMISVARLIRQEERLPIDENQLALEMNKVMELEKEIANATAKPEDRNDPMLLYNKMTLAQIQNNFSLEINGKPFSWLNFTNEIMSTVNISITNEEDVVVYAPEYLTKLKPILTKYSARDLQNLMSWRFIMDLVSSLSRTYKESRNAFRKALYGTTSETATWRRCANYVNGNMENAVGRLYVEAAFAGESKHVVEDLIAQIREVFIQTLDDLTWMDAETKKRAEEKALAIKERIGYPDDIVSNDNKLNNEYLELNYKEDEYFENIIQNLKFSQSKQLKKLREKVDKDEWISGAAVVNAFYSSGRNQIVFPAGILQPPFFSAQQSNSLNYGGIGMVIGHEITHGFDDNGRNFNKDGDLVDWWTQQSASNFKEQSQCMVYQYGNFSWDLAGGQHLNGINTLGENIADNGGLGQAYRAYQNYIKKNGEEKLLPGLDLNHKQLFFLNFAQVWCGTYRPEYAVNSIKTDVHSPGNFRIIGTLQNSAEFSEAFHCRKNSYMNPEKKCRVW
Outline: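 Recombinant human NEP and inhibitor preincubated 15 min at room temperature in reaction buffer, then substrate added. Fluorescence read after 20-30 min at room temperature. % inhibition and IC50 calculated against internal high and low controls.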

CYP3A4 = CYP3A4 (Homo sapiens, UniProt P08684); assay: (§1) Induction of CYP3A4 relative to control; assay type: ADME; details: human
Sequence of CYP3A4 (P08684 whole entry): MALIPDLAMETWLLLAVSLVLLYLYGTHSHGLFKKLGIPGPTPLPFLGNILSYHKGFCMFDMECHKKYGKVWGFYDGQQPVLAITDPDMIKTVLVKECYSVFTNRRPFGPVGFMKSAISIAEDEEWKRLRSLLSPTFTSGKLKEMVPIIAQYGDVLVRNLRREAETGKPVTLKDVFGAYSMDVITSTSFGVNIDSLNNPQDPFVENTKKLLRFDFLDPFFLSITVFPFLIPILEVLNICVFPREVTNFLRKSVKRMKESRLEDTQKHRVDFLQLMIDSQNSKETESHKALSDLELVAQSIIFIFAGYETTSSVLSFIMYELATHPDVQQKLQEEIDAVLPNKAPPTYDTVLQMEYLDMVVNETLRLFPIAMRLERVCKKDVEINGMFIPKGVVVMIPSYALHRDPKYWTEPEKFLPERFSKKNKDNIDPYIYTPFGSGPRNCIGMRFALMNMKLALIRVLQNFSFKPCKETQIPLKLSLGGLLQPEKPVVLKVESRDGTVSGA

[2] = target: Cathepsin A (Homo sapiens); assay: Inhibition of cathepsin A
Rattus norvegicus [3] = assay: Antihypertensive activity in Wistar rat assessed as bradykinin-dependent diuresis at 1 mg/kg, iv administered as bolus measured as urine flow rate (reference value: 11.6 uL/min); assay type: functional
Rattus norvegicus [4] = assay: Effect on glomerular filtration rate in Wistar rat assessed as change in creatinine excretion at 30 mg/kg, po relative to vehicle-treated control; assay type: functional, organism-based; set-up: dose 30 mg/kg
Outline: (§2)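 Male Wistar rats dosed po at 30 mg kg⁻¹ day⁻¹. Urine collected over 6 h before and after treatment. Bradykinin measured by commercial RIA; creatinine excretion also determined. Mean ± SEM, n = 9-10; paired t test.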

[5] = Permeability across human Caco2 cells; assay type: ADME, cell-based; details: Caco-2, read-out: permeability
[6] = Cmax in Sprague-Dawley rat heart at 10 mg/kg, po; assay type: ADME, organism-based; set-up: dose 10 mg/kg, route oral
Outline: (§3)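 Male Sprague-Dawley rats; single oral 10 mg/kg in glycofurol 75 (19%)/Cremophor RH40 (6%)/water (75%). Plasma and heart sampled at eight time points over 24 h, three animals per time point, nonserial design. Heart homogenized with water (2 g per 1 g tissue). Concentrations measured by LC-MS/MS with a structurally related internal standard; AUC(0-inf) taken from plasma concentration-time curves.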

[7] = Cmax in Sprague-Dawley rat plasma at 10 mg/kg, po; assay type: ADME, organism-based; set-up: dose 10 mg/kg, route oral; outline: as §3
[8] = AUC (0 to infinity) in Sprague-Dawley rat plasma at 10 mg/kg, po; assay type: ADME, organism-based; set-up: time infinity, dose 10 mg/kg, route oral; outline: as §3
Rattus norvegicus [9] = assay: Antihypertensive activity in Wistar rat assessed as increase in bradykinin level in urine at 30 mg/kg, po relative to vehicle-treated control; assay type: functional; outline: as §2
[10] = AUC (0 to infinity) in Sprague-Dawley rat heart at 10 mg/kg, po; assay type: ADME, organism-based; set-up: time infinity, dose 10 mg/kg, route oral; outline: as §3
Cytochrome P450 3A4 = Cytochrome P450 3A4 (Homo sapiens, UniProt P08684); assay: as §1; assay type: ADME
Sequence of Cytochrome P450 3A4 (P08684 whole entry): as above

Mus musculus [11] = assay: Cardioprotective activity against angiotensin 2-induced cardiac hypertrophy in B6.129P2-ApoE/J mouse assessed as heart rate at 100 mg/kg/day, po administered BID after 4 weeks (reference value: 403.23 7.98 bpm); assay type: functional
Mus musculus [12] = assay: Cardioprotective activity against angiotensin 2-induced cardiac hypertrophy in B6.129P2-ApoE/J mouse assessed as mean arterial pressure at 100 mg/kg/day, po administered BID after 4 weeks (reference value: 99.03 6.82 mmHg); assay type: functional, Heart
Mus musculus [13] = assay: Cardioprotective activity against angiotensin 2-induced cardiac hypertrophy in B6.129P2-ApoE/J mouse assessed as left ventricular end systolic pressure at 100 mg/kg/day, po administered BID after 4 weeks (reference value: 139.36 9.79 mmHg); assay type: functional, Heart left ventricle
Mus musculus [14] = assay: Toxicity in B6.129P2-ApoE/J mouse assessed as body weight at 100 mg/kg/day, po administered BID after 4 weeks (reference value: 30.48 0.52 g); assay type: organism-based; set-up: route oral; details: in vivo, 672 h
Mus musculus [15] = assay: Cardioprotective activity against angiotensin 2-induced cardiac hypertrophy in B6.129P2-ApoE/J mouse assessed as left ventricular end diastolic pressure at 100 mg/kg/day, po administered BID after 4 weeks (reference value: 15.49 1.95 mmHg); assay type: functional, Heart left ventricle
Mus musculus [16] = assay: Cardioprotective activity against angiotensin 2-induced cardiac hypertrophy in B6.129P2-ApoE/J mouse assessed as ejection fraction at 100 mg/kg/day, po administered BID after 4 weeks (reference value: 51.14 2.49 %); assay type: functional, Heart
Mus musculus [17] = assay: Cardioprotective activity against angiotensin 2-induced cardiac hypertrophy in B6.129P2-ApoE/J mouse assessed as left ventricular wet weight at 100 mg/kg/day, po administered BID after 4 weeks (reference value: 182.03 […]); assay type: functional, Heart left ventricle
Mus musculus [18] = assay: Ratio of left ventricular wet weight to body weight in B6.129P2-ApoE/J mouse at 100 mg/kg/day, po administered BID after 4 weeks (reference value: 5.99 0.28 mg/g); assay type: functional
Mus musculus [19] = assay: Cardioprotective activity against angiotensin 2-induced cardiac hypertrophy in B6.129P2-ApoE/J mouse assessed as left ventricular relaxation time at 100 mg/kg/day, po administered BID after 4 weeks (reference value: 8.73 0.41 ms); assay type: functional, Heart left ventricle

CC(C)(C)[C@H](O)COc1cc(C(=O)N[C@@H](CC(=O)O)c2ccc(Cl)cc2Cl)nn1-c1ccccc1F showed an IC50 [1] of 70 nM.

With Cc1ccccc1[C@H](CC(=O)O)NC(=O)c1cc(OC[C@@H](O)C(C)(C)C)n(-c2ccccc2F)n1 the IC50 [1] was 10 nM.

With Cc1ccccc1[C@H](CC(=O)O)NC(=O)c1cc(=O)n(-c2cccc(Cl)c2)[nH]1 the IC50 [1] was 102 nM.

For COc1cn(-c2ccccc2)nc1C(=O)N[C@@H](CC(=O)O)c1ccccc1C, the IC50 [1] was 100 nM.

In the case of Cc1ccccc1[C@H](CC(=O)O)NC(=O)c1cc(OCC2CC2)n(-c2ccccc2F)n1, the IC50 [1] is reported as 15 nM, the IC50 (Neprilysin) is reported as 27000 nM and the Emax (CYP3A4) is reported as 72%. The IC50 [2] was 15 nM.

Cc1ccc(C)c(-n2[nH]c(C(=O)NC(CC(=O)O)c3ccc(F)cc3)cc2=O)c1 (racemic) gave an IC50 [1] of 5380 nM.

Compound COc1c(Cl)c(C(=O)N[C@@H](CC(=O)O)c2ccccc2C)nn1-c1ccccc1F has an IC50 [1] of 110 nM.

In the case of Cc1ccccc1[C@H](CC(=O)O)NC(=O)c1cc(=O)n(-c2ccccc2)[nH]1, the IC50 [1] is reported as 70 nM.

O=C(O)CC(NC(=O)c1cc(=O)n(-c2ccc(F)cc2F)[nH]1)c1cccc(Cl)c1Cl (racemic) gave an IC50 [1] of 120 nM.

Compound Cc1ccccc1[C@H](CC(=O)O)NC(=O)c1cc(=O)n(-c2ccccc2Cl)[nH]1 has an IC50 [1] of 57 nM.

For CC(C)(C)[C@@H](O)COc1cc(C(=O)N[C@@H](CC(=O)O)c2ccc(Cl)cc2Cl)nn1-c1ccccc1F, the Activity (Rattus norvegicus [3]) was 36.5 µL/min, the Activity (Rattus norvegicus [4]) was “inactive” and the Papp [5] was > 2 ×10⁻⁶ cm/s. The Cmax [6] was 872 ng/mL, the Cmax [7] was 2670 ng/mL and the AUC(0-inf) [8] was 9300 ng·h/mL. The “fold change (FC)” value (Rattus norvegicus [9]) was 2, the IC50 [1] was 50 nM and the IC50 (Neprilysin) was > 1000 nM. The inhibition (Neprilysin) was “inactive”, the AUC(0-inf) [10] was 2600 ng·h/mL and the Activity (Cytochrome P450 3A4) was “Not Active”.

Cc1ccccc1[C@H](CC(=O)O)NC(=O)c1cc(=O)n(-c2cccc(F)c2)[nH]1 showed an IC50 [1] of 59 nM.

In the case of O=C(O)CC(NC(=O)c1cc(=O)n(-c2ccccc2F)[nH]1)c1ccc(-c2ccc(F)cc2)cc1 (racemic), the IC50 [1] is reported as 25 nM.

With Cc1ccccc1[C@H](CC(=O)O)NC(=O)c1nn(-c2ccccc2)cc1O the IC50 [1] was 110 nM.

Work on COc1c(F)c(C(=O)N[C@@H](CC(=O)O)c2ccccc2C)nn1-c1ccccc1F yielded an IC50 [1] of 30 nM.

With O=C(O)CC(NC(=O)c1cc(=O)n(-c2ccccc2)[nH]1)c1cccc(Cl)c1Cl (racemic) the IC50 [1] was 100 nM and the IC50 (Neprilysin) was < 60 nM.

In the case of Cc1ccc([C@H](CC(=O)O)NC(=O)c2cc(=O)n(-c3ccccc3F)[nH]2)cc1, the IC50 [1] is reported as 274 nM.

O=C(O)CC(NC(=O)c1cc(=O)n(-c2ccccc2F)[nH]1)c1ccccc1 (racemic) gave an IC50 [1] of 226 nM.

For Cc1ccc(F)cc1C(CC(=O)O)NC(=O)c1cc(=O)n(-c2ccccc2F)[nH]1 (racemic), the IC50 [1] was 76 nM.

Work on O=C(O)CC(NC(=O)c1cc(=O)n(-c2ccccc2)[nH]1)c1ccc(Oc2ccccc2)cc1 (racemic) yielded an IC50 [1] of 200 nM.

With Cc1ccccc1[C@@H](CC(=O)O)NC(=O)c1cc(=O)n(-c2ccccc2)[nH]1 the IC50 [1] was 7800 nM.

For Cc1ccc(C)c(-n2[nH]c(C(=O)NC(CC(=O)O)c3ccc(-c4ccccc4)cc3)cc2=O)c1 (racemic), the IC50 [1] was 803 nM.

Compound Cc1cccc([C@H](CC(=O)O)NC(=O)c2cc(=O)n(-c3ccccc3F)[nH]2)c1 has an IC50 [1] of 252 nM.

In the case of O=C(O)C[C@H](NC(=O)c1cc(=O)n(-c2ccccc2F)[nH]1)c1ccccc1C(F)(F)F, the IC50 [1] is reported as 375 nM.

In the case of CC(C)(C)C(=O)COc1cc(C(=O)N[C@@H](CC(=O)O)c2ccc(Cl)cc2Cl)nn1-c1ccccc1F, the Papp [5] is reported as > 2 ×10⁻⁶ cm/s and the IC50 [1] is reported as 60 nM.

With CCOc1cc(C(=O)N[C@@H](CC(=O)O)c2ccccc2C)nn1-c1ccccc1F the IC50 [1] was 15 nM, the Emax (CYP3A4) was 51% and the IC50 [2] was 15 nM.

Work on CC(=O)S[C@@H]1CC2=CC(=O)CC[C@]2(C)[C@H]2CC[C@@]3(C)[C@@H](CC[C@@]34CCC(=O)O4)[C@H]12 [SPIRONOLACTONE] yielded an Activity (Mus musculus [11]) of 410.78 bpm, an Activity (Mus musculus [12]) of 103.99 mmHg and an Activity (Mus musculus [13]) of 137.39 mmHg. For the same compound, the Activity (Mus musculus [14]) was 28.84 g, the Activity (Mus musculus [15]) was 14.93 mmHg and the Activity (Mus musculus [16]) was 58.59%. The Activity (Mus musculus [17]) was 145.96 mg, the Ratio (Mus musculus [18]) was 5.07 mg/g and the Time (Mus musculus [19]) was 7.52 ms.

In the case of Cc1ccccc1[C@H](CC(=O)O)NC(=O)c1cc(OCC(=O)C(C)(C)C)n(-c2ccccc2F)n1, the Papp [5] is reported as > 2 ×10⁻⁶ cm/s and the IC50 [1] is reported as 3 nM.

For Cc1ccccc1[C@H](CC(=O)O)NC(=O)c1cc(OC[C@H](O)C(C)(C)C)n(-c2ccccc2F)n1, the Activity (Rattus norvegicus [3]) was 27.7 µL/min, the Activity (Rattus norvegicus [4]) was “inactive” and the Papp [5] was > 2 ×10⁻⁶ cm/s. For the same compound, the Cmax [6] was 426 ng/mL, the Cmax [7] was 1360 ng/mL and the AUC(0-inf) [8] was 5300 ng·h/mL. The “fold change (FC)” value (Rattus norvegicus [9]) was 2, the IC50 (Neprilysin) was > 1000 nM and the inhibition (Neprilysin) was “inactive”. The AUC(0-inf) [10] was 1600 ng·h/mL and the Activity (Cytochrome P450 3A4) was “Not Active”.

Cc1ccccc1[C@H](CC(=O)O)NC(=O)c1cc(=O)n(-c2ccc(F)cc2)[nH]1 showed an IC50 [1] of 87 nM.

For COc1ccccc1[C@H](CC(=O)O)NC(=O)c1cc(=O)n(-c2ccccc2F)[nH]1, the IC50 [1] was 357 nM.

For O=C(O)CC(NC(=O)c1cc(=O)n(-c2ccc(Cl)cc2)[nH]1)c1cc(Cl)ccc1Cl (racemic), the IC50 [1] was > 30000 nM and the IC50 (Neprilysin) was 300 nM.
